Reference: ChEMBL document CHEMBL4190293, “Anti-inflammatory Meroterpenoids from Baeckea frutescens” (J Nat Prod, 2017)
Activity calls are given as the source filed them. The calls are words filed in the database; no cut-off is given here.

Tests used:
[1] = test system: RAW264.7; experiment: Antiinflammatory activity in mouse RAW264.7 cells assessed as inhibition of LPS-stimulated nitric oxide production pretreated for 2 hrs followed by LPS-stimulation measured after 20 hrs by Griess assay; format: functional, cell-based
Method in brief: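 Murine RAW 264.7 macrophages in DMEM with 10% FBS, seeded at 1 × 10^5 cells/well and grown 12 h. Pretreated with compound for 2 h, then given LPS (1 μg/mL) for 20 h; L-NMMA as positive control. Supernatant nitrite mixed 1:1 with Griess reagent, 10 min at room temperature, absorbance read at 540 nm. IC50 from three independent replicates. Viability checked by Alamar Blue after 20 h.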

[2] = test system: RAW264.7; experiment: Antiinflammatory activity in mouse RAW264.7 cells assessed as inhibition of LPS-stimulated IL-6 expression at 0.2 to 0.8 uM pretreated for 2 hrs followed by LPS-stimulation measured after 18 hrs by ELISA; format: functional, cell-based
Method in brief: (§1)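 RAW 264.7 cells seeded at 1 × 10^6 cells/well in serum-free DMEM for 12 h. Cells pretreated with test compound at 0.2, 0.4 or 0.8 μM for 2 h, then stimulated with LPS (1 μg/mL) for 18 h. TNF-α and IL-6 in the culture supernatant measured by ELISA kit. Mean ± SD of three independent experiments; one-way ANOVA with Dunnett's post hoc test.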

[3] = test system: RAW264.7; experiment: Antiinflammatory activity in mouse RAW264.7 cells assessed as inhibition of LPS-stimulated TNFalpha expression pretreated for 2 hrs followed by LPS-stimulation measured after 18 hrs by ELISA; format: functional, cell-based; method in brief: as §1
[4] = biological target: Transcription factor p65 (Mus musculus) (UniProt Q04207); experiment: Inhibition of NF-kappaB p65 nuclear translocation in LPS-stimulated mouse RAW264.7 cells pretreated for 2 hrs followed by LPS-stimulation measured after 16 hrs by Western blot analysis; format: cell-based
Chain of Transcription factor p65 (Mus musculus) (Q04207 whole entry): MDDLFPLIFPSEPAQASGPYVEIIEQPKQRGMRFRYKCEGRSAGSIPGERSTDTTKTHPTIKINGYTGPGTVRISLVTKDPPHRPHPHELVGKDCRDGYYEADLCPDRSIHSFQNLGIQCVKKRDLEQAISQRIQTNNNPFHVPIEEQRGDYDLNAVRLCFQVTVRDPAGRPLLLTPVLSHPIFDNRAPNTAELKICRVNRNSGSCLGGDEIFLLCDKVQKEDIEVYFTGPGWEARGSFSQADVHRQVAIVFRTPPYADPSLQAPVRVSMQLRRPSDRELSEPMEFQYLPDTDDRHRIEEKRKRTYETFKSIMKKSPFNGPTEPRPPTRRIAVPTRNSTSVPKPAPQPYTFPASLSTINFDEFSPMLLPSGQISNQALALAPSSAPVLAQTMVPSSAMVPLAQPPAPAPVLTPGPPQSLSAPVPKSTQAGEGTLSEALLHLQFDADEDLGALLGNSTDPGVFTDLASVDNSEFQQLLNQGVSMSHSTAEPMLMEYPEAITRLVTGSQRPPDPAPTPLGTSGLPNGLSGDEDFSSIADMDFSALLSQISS
Method in brief: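 RAW 264.7 cells exposed to compound at 0.2, 0.4 or 0.8 μM for 2 h, then given 1 μg/mL LPS, or left unstimulated, for 16 h. Lysates made in RIPA buffer, protein quantified by BCA, run on 10% SDS-PAGE and transferred to PVDF. Blots probed for NF-κB p65 with lamin B as internal control, primary antibodies at 4 °C overnight. Mean ± SD of three independent experiments.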

## COC1=C(C)C(=O)C2=C(O[C@]3(C=C4[C@H](C(C)C)CC[C@@H](C)[C@H]4CC3)C[C@@H]2C(C)C)C1(C)C
[1]
  IC50: > 50 µM

## COC1=C(C)C(=O)C2=C(O[C@@]3(C=C4[C@H](C(C)C)CC[C@@H](C)[C@H]4CC3)C[C@@H]2C(C)C)C1(C)C
[1]
  IC50: 18.8 µM

## COC1=C(C)C(=O)C2=C(O[C@@]3(CC[C@]45[C@H]([C@H](C(C)C)CC[C@H]4C)[C@@H]35)C[C@@H]2C(C)C)C1(C)C
[1]
  IC50: 15.2 µM

## COC1=C(C)C(=O)C2=C(O[C@]3(CC[C@@H]4C[C@@H]3C4(C)C)C[C@@H]2C(C)C)C1(C)C
[1]
  IC50: 3.7 µM

## COC1=C(C)C2=C(C(=O)C1(C)C)[C@@H](C(C)C)C[C@]1(CC[C@@]3(C(C)C)C[C@@H]13)O2
[2]
  inhibition: inactive
[1]
  IC50: 0.36 µM
[3]
  inhibition: Dose-dependent effect
[4]
  inhibition: Dose-dependent effect

## COC1=C(C)C(=O)C2=C(O[C@]3(CC[C@]45[C@H]([C@H](C(C)C)CC[C@H]4C)[C@@H]35)C[C@H]2C(C)C)C1(C)C
[1]
  IC50: 30.5 µM

## COC1=C(C)C(=O)[C@]2(CC(CCC=C(C)C)=CC[C@H]2C(C)C)C(=O)C1(C)C (racemic)
[1]
  IC50: 6.5 µM

## CNC(=N)NCCC[C@H](N)C(=O)O [TILARGININE]
[1]
  IC50: 30.9 µM

## C=C1CC[C@@H]2[C@H](C(C)C)C3=C(O[C@@]2(C)CC[C@@H]2[C@@H]1CC2(C)C)C(C)(C)C(OC)=C(C)C3=O
[1]
  IC50: > 50 µM

## COC1=C(C)C(=O)[C@@]2(CC=C(CCC=C(C)C)C[C@H]2C(C)C)C(=O)C1(C)C (racemic)
[1]
  IC50: 2.07 µM

## COC1=C(C)C2=C(C(=O)C1(C)C)[C@H](C(C)C)C[C@@]1(CC[C@@]3(C(C)C)C[C@@H]13)O2 (racemic)
[1]
  IC50: 1.8 µM

## COC1=C(C)C(=O)C2=C(O[C@@]3(C=C4[C@H](C(C)C)CC[C@@H](C)[C@H]4CC3)C[C@H]2C(C)C)C1(C)C
[1]
  IC50: > 50 µM
